These results are taken from ChEMBL document CHEMBL4428026, “Discovery of New Monocarbonyl Ligustrazine-Curcumin Hybrids for Intervention of Drug-Sensitive and Drug-Resistant Lung Cancer” (J Med Chem, 2016).

The source made the active and inactive calls. The calls are words filed in the database; no cut-off is given here.

For data set [1], the system named is A549. Description: Antiproliferative activity against human A549 cells after 72 hrs by MTT assay. In kind it is functional, cell-based. The settings on record: A549, 72 h. An outline of the steps:
(§1)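 Cells (A549, A549/DDP, SPC-A-1, LTEP-G-2, non-tumor bronchial epithelial HBE) were exposed in triplicate to vehicle or compound for 72 h. MTT (5 mg/mL in PBS) was then added for 4 h, formazan was dissolved in DMSO, and absorbance was read at 570 nm. IC50 values were derived from viability.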

In data set [2] the test system is A549/CDDP. Description: Antiproliferative activity against human A549/CDDP cells after 72 hrs by MTT assay. In kind it is functional, cell-based. The method, boiled down: as §1
In data set [3] the target is T1, Thioredoxin reductase (Homo sapiens, UniProt Q16881+Q9NNW7+Q86VQ6). In words: Inhibition of thioredoxin reductase (unknown origin) after 2 hrs by DTNB dye based microplate spectrophotometry. In kind it is protein assay. The method, boiled down: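 NADPH-reduced TrxR (0.16 µM) was preincubated in triplicate with vehicle DMSO (0.1%, v/v) or varying compound concentrations for 2 h. It was then reacted with 2 mM DTNB and 200 µM NADPH for 3 min, and absorbance was read at 412 nm. IC50 was derived.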

Data set [4] relates to A549. Description: Induction of apoptosis in human A549 cells at 2.1 to 4.2 uM after 24 hrs by annexin V-FITC/propidium iodide staining-based flow cytometry. In kind it is functional, cell-based. An outline of the steps: (§2)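 Cells were seeded at 1 × 10^5/well and treated 24 h with DMSO (1%) or compound. They were then washed in PBS, stained with FITC-Annexin V and propidium iodide, and apoptotic fractions were quantified by flow cytometry.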

The target of data set [5] is T1, Thioredoxin reductase. In words: Inhibition of thioredoxin reductase in human A549/CDDP cells by DTNB dye based microplate spectrophotometry. In kind it is cell-based. An outline of the steps: (§3)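 A549 or A549/DDP cells were treated with varying compound concentrations for 24 h, then harvested, homogenized and centrifuged. Protein (50 µg) was reacted in triplicate with NADPH and DTNB in TE buffer at 37 °C for 1 h, and TNB was read at 412 nm. Activity was taken from a purified-TrxR standard curve, and IC50 was derived.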

Data set [6] concerns A549/CDDP. Description: Induction of apoptosis in human A549/CDDP cells at 0.6 to 1.2 uM after 24 hrs by annexin V-FITC/propidium iodide staining-based flow cytometry. In kind it is functional, cell-based. An outline of the steps:
as §2

The target of data set [7] is T1, Thioredoxin reductase. Description: Inhibition of thioredoxin reductase in human A549 cells by DTNB dye based microplate spectrophotometry. In kind it is cell-based. An outline of the steps: as §3
Data set [8] is described as follows: Antiproliferative activity against human LTEP-G2 cells after 72 hrs by MTT assay. In kind it is functional, cell-based. The method, boiled down: as §1
The nature of data set [9]: Antiproliferative activity against human SPC-A1 cells after 72 hrs by MTT assay. In kind it is functional, cell-based. The settings on record: SPCA1, 72 h. An outline of the steps:
as §1

Data set [10] can be described thus: Cytotoxicity against NHBE cells after 72 hrs by MTT assay. As to conditions: Homo sapiens. In kind it is cell-based. The method, boiled down:
as §1

Data set [11] concerns the target ATP-dependent translocase ABCB1 (Homo sapiens, UniProt P08183). In words: Inhibition of P-gp ATPase activity in human A549/CDDP cells at 200 uM by luminescence assay (reference value: 706683 +/- 23554 RLU). In kind it is cell-based.

Chain of ATP-dependent translocase ABCB1 (P08183 whole entry): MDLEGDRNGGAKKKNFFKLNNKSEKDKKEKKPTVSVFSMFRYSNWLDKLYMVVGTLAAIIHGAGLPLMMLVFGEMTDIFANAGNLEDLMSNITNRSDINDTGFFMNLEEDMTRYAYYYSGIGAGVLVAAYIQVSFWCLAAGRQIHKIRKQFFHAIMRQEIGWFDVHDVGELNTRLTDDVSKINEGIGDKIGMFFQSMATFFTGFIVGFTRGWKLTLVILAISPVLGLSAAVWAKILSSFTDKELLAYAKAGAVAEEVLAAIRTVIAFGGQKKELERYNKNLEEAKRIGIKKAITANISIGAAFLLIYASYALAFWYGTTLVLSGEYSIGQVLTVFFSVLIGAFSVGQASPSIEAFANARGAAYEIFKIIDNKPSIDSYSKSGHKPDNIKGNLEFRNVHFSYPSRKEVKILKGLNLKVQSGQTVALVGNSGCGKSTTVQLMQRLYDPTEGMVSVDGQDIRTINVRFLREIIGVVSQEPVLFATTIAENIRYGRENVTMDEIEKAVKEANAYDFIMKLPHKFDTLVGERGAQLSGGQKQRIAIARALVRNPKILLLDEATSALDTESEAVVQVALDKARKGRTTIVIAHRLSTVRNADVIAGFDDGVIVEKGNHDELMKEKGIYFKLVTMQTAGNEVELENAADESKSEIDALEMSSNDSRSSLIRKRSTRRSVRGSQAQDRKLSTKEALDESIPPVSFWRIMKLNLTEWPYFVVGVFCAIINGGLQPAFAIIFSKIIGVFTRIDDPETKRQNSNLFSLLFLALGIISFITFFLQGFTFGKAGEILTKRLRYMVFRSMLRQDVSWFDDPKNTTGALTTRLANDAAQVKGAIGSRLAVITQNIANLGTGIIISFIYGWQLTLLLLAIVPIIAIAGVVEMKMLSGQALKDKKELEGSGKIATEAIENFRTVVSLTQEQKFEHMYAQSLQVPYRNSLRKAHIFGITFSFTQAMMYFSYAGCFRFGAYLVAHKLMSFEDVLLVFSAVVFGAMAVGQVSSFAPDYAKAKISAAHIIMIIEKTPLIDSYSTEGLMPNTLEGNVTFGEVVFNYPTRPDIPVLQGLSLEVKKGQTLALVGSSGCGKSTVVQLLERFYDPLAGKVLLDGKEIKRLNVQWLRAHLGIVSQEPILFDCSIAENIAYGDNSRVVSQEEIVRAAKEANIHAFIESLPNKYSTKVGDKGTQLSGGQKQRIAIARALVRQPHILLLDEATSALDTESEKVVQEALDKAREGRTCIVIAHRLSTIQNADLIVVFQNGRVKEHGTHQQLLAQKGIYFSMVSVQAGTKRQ

For the molecule `Cc1nc(C)c(/C=C/C(=O)/C=C/c2ccccc2)nc1C`, the IC50 in the data set on A549 [1] turned out to be 12.3 µM; in the data set on A549/CDDP [2], 11.9 µM.
For the molecule `Cc1nc(C)c(C)nc1C` [LIGUSTRAZINE], the concentration for half-maximal inhibition (IC50) at Thioredoxin reductase [3], against Thioredoxin reductase [5], at Thioredoxin reductase [7], with A549 [1] and with A549/CDDP [2] was > 200 µM in each case. Moreover, the result with A549 [4] and in the data set on A549/CDDP [6] was Active.
Take `COc1cc(/C=C/C(=O)/C=C/c2nc(C)c(C)nc2C)cc(OC)c1OC`: the IC50 stood at 3.06 µM against Thioredoxin reductase [3]; 1.98 µM against Thioredoxin reductase [5]; 2.34 µM in data set [8]; 2.36 µM on Thioredoxin reductase [7]; 1.6 µM in the data set with A549 [1]; 5.35 µM in data set [9]. For the same molecule, the results for the half-maximal inhibitory concentration (IC50) (in data set [10]; with A549/CDDP [2]) were 14.3 µM and 1 µM, respectively.
For `Cc1nc(C)c(/C=C/C(=O)/C=C/c2ccc(C(F)(F)F)cc2)nc1C`, the values for the IC50 with A549 [1] and in the data set on A549/CDDP [2] were 11.7 µM and 6.9 µM, respectively.
Regarding `COc1ccccc1/C=C/C(=O)/C=C/c1nc(C)c(C)nc1C`, the values for the IC50 in the data set with A549 [1] and with A549/CDDP [2] were 3.2 µM and 4.74 µM, respectively.
As for `COc1cc(/C=C/C(=O)CC(=O)/C=C/c2ccc(O)c(OC)c2)ccc1O` [CURCUMIN], the half-maximal inhibitory concentration (IC50) against Thioredoxin reductase [3] was found to be 41.42 µM; against Thioredoxin reductase [5], 39.42 µM; against Thioredoxin reductase [7] it was 40.56 µM; in the data set with A549 [1], 38.1 µM; with A549/CDDP [2], 32.4 µM. In addition, the outcome in the data set with A549 [4] and in the data set on A549/CDDP [6] was Active.
Take `Cc1nc(C)c(/C=C/C(=O)/C=C/c2ccc(F)cc2)nc1C`: the IC50 in the data set on A549 [1] is 5.9 µM; in the data set with A549/CDDP [2], 7.44 µM.
Turning to `Cc1nc(C)c(/C=C/C(=O)/C=C/c2ccc(Cl)cc2)nc1C`, the IC50 is 15.8 µM in the data set with A549 [1] and 7.49 µM in the data set on A549/CDDP [2].
Turning to `Cc1nc(C)c(/C=C/C(=O)/C=C/c2ccccc2[N+](=O)[O-])nc1C`, the half-maximal inhibitory concentration (IC50) in the data set on A549 [1] is 17.3 µM; with A549/CDDP [2], 6.39 µM.
On to `Cc1nc(C)c(/C=C/C(=O)/C=C/c2ccc(O)cc2)nc1C`, for which the IC50 in the data set with A549 [1] is 4.01 µM; in the data set on A549/CDDP [2] it was 4.79 µM.
For `COc1cccc(/C=C/C(=O)/C=C/c2nc(C)c(C)nc2C)c1`, the half-maximal inhibitory concentration (IC50) in the data set on A549 [1] came out at 3.3 µM; with A549/CDDP [2] it was 3.44 µM.
Consider `COc1ccc(/C=C/C(=O)/C=C/c2nc(C)c(C)nc2C)cc1OC`, for which the 50% inhibitory concentration (IC50) was 7.09 µM against Thioredoxin reductase [3]; 4.22 µM on Thioredoxin reductase [5]; 4.36 µM in [8]; 4.17 µM against Thioredoxin reductase [7]; 3.79 µM in the data set on A549 [1]; 5.42 µM in [9]. Moreover, the IC50 in data set [10] is 16.2 µM; in the data set on A549/CDDP [2], 2.44 µM.
On to `Cc1nc(C)c(/C=C/C(=O)/C=C/c2ccc3ccccc3c2)nc1C`, for which the half-inhibitory concentration (IC50) amounted to 7.1 µM in the data set with A549 [1] and 11.8 µM with A549/CDDP [2].
Consider `Cc1ccc(/C=C/C(=O)/C=C/c2nc(C)c(C)nc2C)cc1`, for which the IC50 in the data set on A549 [1] turned out to be 4.3 µM; with A549/CDDP [2] it was 3.99 µM.
As to `COc1cccc(/C=C/C(=O)/C=C/c2nc(C)c(C)nc2C)c1O`, the concentration for half-maximal inhibition (IC50) against Thioredoxin reductase [3] was determined as 5.3 µM; against Thioredoxin reductase [5], 4.64 µM; in data set [8] it was 5.01 µM; against Thioredoxin reductase [7], 4.73 µM; in the data set with A549 [1], 2.85 µM; in data set [9] it was 5.71 µM. Also, the IC50 in [10] turned out to be 17.6 µM; with A549/CDDP [2] it was 2.19 µM.
As for `Cc1nc(C)c(/C=C/C(=O)/C=C/c2cccc(O)c2)nc1C`, the IC50 in the data set with A549 [1] turned out to be 4.3 µM; with A549/CDDP [2], 3.7 µM.
For the molecule SODIUM ORTHOVANAD, the Activity in data set [11] stood at 790447 RLU.
In the case of `COc1ccc(/C=C/C(=O)/C=C/c2nc(C)c(C)nc2C)cc1`, the half-maximal inhibitory concentration (IC50) was determined as 3.5 µM in the data set on A549 [1] and 3.61 µM in the data set on A549/CDDP [2].
For `Cc1nc(C)c(/C=C/C(=O)/C=C/c2ccc([N+](=O)[O-])cc2)nc1C` the same measures were 9.6 µM and 7.9 µM.
Take `Cc1nc(C)c(/C=C/C(=O)/C=C/c2ccc3c(c2)OCO3)nc1C`: the IC50 with A549 [1] was 4.5 µM; with A549/CDDP [2], 5.2 µM.
For `Cc1nc(C)c(/C=C/C(=O)/C=C/c2ccccc2O)nc1C` the same measures were 4.78 µM and 3.9 µM.
For the molecule `Cc1nc(C)c(/C=C/C(=O)/C=C/c2cccc([N+](=O)[O-])c2)nc1C`, the IC50 in the data set with A549 [1] is 6.7 µM; in the data set on A549/CDDP [2], 6.69 µM.
Take `COc1ccc(/C=C/C(=O)/C=C/c2nc(C)c(C)nc2C)c(OC)c1`: the half-maximal inhibitory concentration (IC50) worked out at 7.63 µM on Thioredoxin reductase [3]; 4.26 µM against Thioredoxin reductase [5]; 5.91 µM in [8]; 4.12 µM against Thioredoxin reductase [7]; 3.07 µM with A549 [1]; 6.32 µM in data set [9]. The concentration for half-maximal inhibition (IC50) amounted to 20.8 µM in data set [10] and 2.85 µM in the data set on A549/CDDP [2].
`COc1ccc(CCN(C)CCCC(C#N)(c2ccc(OC)c(OC)c2)C(C)C)cc1OC` (stereo not given) [VERAPAMIL] returned an Activity in data set [11] of 641490 RLU.
